Data: PMC6129982 (Nature, 2018)
Residue numbers refer to the chain shown, from its start.

Columns and labels:
Orco [1] = target: T1, Orco (Apocrypta bakeri, UniProt B0FAQ4); assay: Isothermal titration calorimetry; format: binding
T1 sequence (B0FAQ4 2-474): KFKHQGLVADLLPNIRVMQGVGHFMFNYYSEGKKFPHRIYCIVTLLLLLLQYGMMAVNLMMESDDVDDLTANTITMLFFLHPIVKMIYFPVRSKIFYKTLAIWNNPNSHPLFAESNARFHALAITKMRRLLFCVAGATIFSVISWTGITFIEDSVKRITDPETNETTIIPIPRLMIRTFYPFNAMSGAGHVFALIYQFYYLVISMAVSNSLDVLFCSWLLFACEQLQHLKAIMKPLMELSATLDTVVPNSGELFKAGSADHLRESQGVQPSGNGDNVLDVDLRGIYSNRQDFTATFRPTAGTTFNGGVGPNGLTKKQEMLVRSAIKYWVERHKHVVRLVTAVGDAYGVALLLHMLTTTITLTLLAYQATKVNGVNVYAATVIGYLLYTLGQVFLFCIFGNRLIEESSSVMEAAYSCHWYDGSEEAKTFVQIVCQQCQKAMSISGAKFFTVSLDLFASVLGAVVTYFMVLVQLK
Method in brief: (§1)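 A. bakeri Orco was expressed from baculovirus in HEK293S GnTi− cells, StrepTactin-purified and tag-cleaved in HBS/0.05% digitonin. It was used alone or complexed with Fab (1.5-fold molar excess) at ~10 μM monomer. VUAA1 (0.5 mM in the same buffer, 0.5% DMSO matched) was injected at 25 °C: 0.4 μL, then 19 × 2 μL, 150 s apart. A single-site fit (n fixed at 1, first injection excluded) gave Kd, ΔH and ΔQdil; three independent purifications.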

Orco-Fab complex = target: T2, Orco-Fab complex (Apocrypta bakeri, UniProt B0FAQ4); assay: Isothermal titration calorimetry; format: binding
T2 sequence (B0FAQ4 2-474): T1 sequence (B0FAQ4 2-474)
Method in brief: as §1

Orco [2] = target: T1, Orco; assay: Whole-cell voltage-clamp VUAA1 dose-response, HEK293 cell expressing Orco; format: cell-based
Method in brief: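 Whole-cell recording used Flp-In T-Rex 293 cells stably expressing GFP-tagged wild-type Orco, held at −80 mV. Bath: 135 mM NaCl, 5 mM KCl, 2 mM CaCl2, 2 mM MgCl2, 10 mM glucose, HEPES pH 7.3. Pipette: 150 mM KCl, 10 mM NaCl, 1 mM EDTA, HEPES pH 7.45. VUAA1 was diluted in bath solution and locally perfused. Current was normalised to the current at the highest concentration and Hill-fitted; four cells, mean ± s.d. Outside-out patches were held at −140 mV.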

Orco L473A = target: T3, Orco L473A (Apocrypta bakeri, UniProt B0FAQ4, L473A); assay: Cell-based GCaMP assay, mutant Orco homomer; set-up: species or system A. bakeri; conditions: mutation of Leu473 to alanine
T3 sequence (B0FAQ4 1-474 L473A): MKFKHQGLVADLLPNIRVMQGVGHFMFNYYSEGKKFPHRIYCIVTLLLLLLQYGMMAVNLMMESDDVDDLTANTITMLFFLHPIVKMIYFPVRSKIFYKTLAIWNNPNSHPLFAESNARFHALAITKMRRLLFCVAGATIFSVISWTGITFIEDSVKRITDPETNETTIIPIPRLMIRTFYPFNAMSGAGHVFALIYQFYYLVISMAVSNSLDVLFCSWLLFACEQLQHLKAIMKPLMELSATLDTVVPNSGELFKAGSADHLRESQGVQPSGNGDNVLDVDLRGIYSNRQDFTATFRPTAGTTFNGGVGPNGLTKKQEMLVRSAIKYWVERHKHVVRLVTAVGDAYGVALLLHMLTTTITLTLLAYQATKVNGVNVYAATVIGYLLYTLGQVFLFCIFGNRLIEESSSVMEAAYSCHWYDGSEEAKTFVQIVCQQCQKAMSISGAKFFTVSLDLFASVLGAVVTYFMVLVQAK
Method in brief: (§2)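 Orco alone (A. bakeri wild-type or point mutant, or An. gambiae) was transfected with GCaMP6s into HEK293 cells by lipofectamine. After 4 h plus 24 h, cells were read in HEPES-buffered HBSS pH 7.4 with 5 mM CaCl2. VUAA1 was added after 34 s at seven concentrations plus zero, four wells each. GCaMP fluorescence (480/527 nm, 37 °C) was followed for 2 min. A Hill equation fitted to ΔF/Fo gave EC50 and n over N independent replicates.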

Orco V469A = target: T4, Orco V469A (Apocrypta bakeri, UniProt B0FAQ4, V469A); assay: Cell-based GCaMP assay, mutant Orco homomer; set-up: species or system A. bakeri; conditions: mutation of Val469 to alanine
T4 sequence (B0FAQ4 1-474 V469A): T3 sequence (B0FAQ4 1-474 L473A) with V469A, A473L
Method in brief: as §2

Orco T465A = target: T5, Orco T465A (Apocrypta bakeri, UniProt B0FAQ4, T465A); assay: Cell-based GCaMP assay, mutant Orco homomer; set-up: species or system A. bakeri; conditions: mutation of Thr465 to alanine
T5 sequence (B0FAQ4 1-474 T465A): T3 sequence (B0FAQ4 1-474 L473A) with T465A, A473L
Method in brief: as §2

Orco S458A = target: T6, Orco S458A (Apocrypta bakeri, UniProt B0FAQ4, S458A); assay: Cell-based GCaMP assay, mutant Orco homomer; set-up: species or system A. bakeri; conditions: mutation of Ser458 to alanine
T6 sequence (B0FAQ4 1-474 S458A): T3 sequence (B0FAQ4 1-474 L473A) with S458A, A473L
Method in brief: as §2

cryo-EM structure = target: the molecule itself; assay: cryo-EM structure
[3] = ITC 25 °C, fitted parameter, mean ± s.d.
[4] = ITC 25 °C, single-site model, mean ± s.d.

Q: Which results are given for `CCc1ccc(NC(=O)CSc2nnc(-c3cccnc3)n2CC)cc1` [VUAA1]?
A: Kd (Orco [1]): 13 ± 1 µM; heat associated with sample dilution (ΔQdil) (Orco [1]; [3]): -1.0 ± 0.1 kcal/mol; enthalpy of binding (ΔH) (Orco [1]; [4]): -8.3 ± 0.6 kcal/mol; Kd (Orco-Fab complex): 18 ± 2 µM; binding affinity of Orco-Fab complex for VUAA1 versus Orco (Orco-Fab complex; ITC): retained its binding affinity; heat associated with sample dilution (ΔQdil) (Orco-Fab complex; [3]): -1.0 ± 0.2 kcal/mol; enthalpy of binding (ΔH) (Orco-Fab complex; [4]): -9.7 ± 0.4 kcal/mol; EC50 (Orco [2]): 64 ± 7 µM; channel activation (Orco [2]; Orco expressed independently, whole-cell and outside-out patch recording): activated; Hill coefficient n (Orco [2]; whole-cell current, Hill fit, four independent cells, mean ± s.d.): 3.5 ± 0.5; enhancement of apparent sensitivity of Orco homomers versus wild-type (Orco L473A): 10 fold; enhancement of apparent sensitivity of Orco homomers versus wild-type (Orco V469A): 10 fold; VUAA1 responses in Orco homomers versus wild-type (Orco T465A): strongly attenuated; VUAA1 responses in Orco homomers versus wild-type (Orco S458A): strongly attenuated

B1: Apocrypta bakeri Orco, purified (residues Lys2-Lys474, Strep-GFP tag cleaved) (receptor, UniProt B0FAQ4 2-474, looked up)
chain: T1 sequence (B0FAQ4 2-474)
Q: For B1, which “stoichiometry N” value (cryo-EM structure) is on record?
A: 4
